The record followed here is ChEMBL document CHEMBL1777776, “Identification of 2-mercaptohexanoic acids as dual inhibitors of 5-lipoxygenase and microsomal prostaglandin E₂ synthase-1” (Bioorg Med Chem, 2011).

The target of data set [1] is T1, Polyunsaturated fatty acid 5-lipoxygenase (Homo sapiens) (UniProt P09917).
T1 sequence (whole entry): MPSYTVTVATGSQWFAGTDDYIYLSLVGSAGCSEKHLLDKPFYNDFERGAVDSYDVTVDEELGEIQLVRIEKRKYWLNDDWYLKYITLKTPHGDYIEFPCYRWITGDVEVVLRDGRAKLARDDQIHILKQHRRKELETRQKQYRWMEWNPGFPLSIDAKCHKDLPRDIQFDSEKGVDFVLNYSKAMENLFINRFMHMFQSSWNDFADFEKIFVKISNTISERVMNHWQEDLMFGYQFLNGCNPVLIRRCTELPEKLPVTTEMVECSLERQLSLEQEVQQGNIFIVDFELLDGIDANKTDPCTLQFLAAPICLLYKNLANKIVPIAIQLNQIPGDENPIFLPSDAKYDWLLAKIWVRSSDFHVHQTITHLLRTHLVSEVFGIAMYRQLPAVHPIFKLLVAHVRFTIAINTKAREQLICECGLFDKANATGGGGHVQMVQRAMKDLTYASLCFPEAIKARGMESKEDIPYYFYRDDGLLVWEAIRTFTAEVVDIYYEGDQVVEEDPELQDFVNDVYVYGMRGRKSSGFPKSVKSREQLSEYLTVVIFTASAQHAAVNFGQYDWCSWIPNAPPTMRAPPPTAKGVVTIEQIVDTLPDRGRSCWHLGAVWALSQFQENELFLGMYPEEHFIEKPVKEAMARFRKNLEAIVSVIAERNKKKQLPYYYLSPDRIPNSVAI
The data set is described as follows: Inhibition of human recombinant 5-lipoxygenase expressed in Escherichia coli BL21 assessed as enzyme product formation using arachidonic acid as substrate at 1 uM after 10 mins by RP-HPLC analysis. In short, it runs like this:
(§1)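 Human 5-LO expressed in E. coli BL21 (pT3-5LO), affinity-purified and used at once. 0.5 µg enzyme in 1 ml PBS/EDTA with 1 mM ATP preincubated with compound 5–10 min at 4 °C, then warmed 30 s at 37 °C. Reaction started with 2 mM CaCl₂ and AA (routinely 20 µM), with or without 1 µM 13(S)-HpODE. Run 10 min at 37 °C, stopped with ice-cold methanol, products analysed by HPLC. Washout: 10-fold dilution (10 to 1 µM).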

Data set [2] has as its target T2, Polyunsaturated fatty acid 5-lipoxygenase (Homo sapiens, UniProt P09917).
T2 sequence (P09917 whole entry): T1 sequence (whole entry)
Put plainly: Inhibition of human recombinant 5-lipoxygenase expressed in Escherichia coli BL21 assessed as enzyme product formation using arachidonic acid as substrate after 10 mins by RP-HPLC analysis. The procedure, abridged: as §1

In data set [3] the target is T3, Prostaglandin G/H synthase 2 (Homo sapiens) (UniProt P35354).
T3 sequence (whole entry): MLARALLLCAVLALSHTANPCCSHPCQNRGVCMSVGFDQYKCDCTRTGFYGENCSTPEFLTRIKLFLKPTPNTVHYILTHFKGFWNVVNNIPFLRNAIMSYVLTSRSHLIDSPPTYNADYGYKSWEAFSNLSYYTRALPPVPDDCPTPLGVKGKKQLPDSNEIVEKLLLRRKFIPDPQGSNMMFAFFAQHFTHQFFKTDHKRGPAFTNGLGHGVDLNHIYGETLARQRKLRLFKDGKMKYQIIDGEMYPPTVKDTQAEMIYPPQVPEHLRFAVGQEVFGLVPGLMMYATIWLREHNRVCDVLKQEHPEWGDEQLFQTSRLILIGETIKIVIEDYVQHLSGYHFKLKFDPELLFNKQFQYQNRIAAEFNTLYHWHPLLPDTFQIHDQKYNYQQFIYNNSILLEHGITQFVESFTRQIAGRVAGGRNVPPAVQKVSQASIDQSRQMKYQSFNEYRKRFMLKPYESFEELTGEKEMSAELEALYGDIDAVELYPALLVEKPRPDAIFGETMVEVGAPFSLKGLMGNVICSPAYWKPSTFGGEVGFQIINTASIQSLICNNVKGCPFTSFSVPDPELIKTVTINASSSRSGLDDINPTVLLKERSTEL
Put plainly: Inhibition of human recombinant COX2 assessed as residual activity at 10 uM after 5 mins. The procedure, abridged:
(§2)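 Ovine COX-1 (50 units) or human recombinant COX-2 (20 units) in 1 ml 100 mM Tris pH 8 with 5 mM glutathione, 5 µM haemoglobin and 100 µM EDTA. Preincubated with 10 µM compound 5 min at 4 °C, warmed 60 s at 37 °C. Started with AA (5 µM for COX-1, 2 µM for COX-2), run 5 min at 37 °C. 12-HHT extracted and analysed by HPLC. n = 3.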

The target of data set [4] is T4, Prostaglandin E synthase (Homo sapiens, UniProt O14684).
T4 sequence (O14684 whole entry): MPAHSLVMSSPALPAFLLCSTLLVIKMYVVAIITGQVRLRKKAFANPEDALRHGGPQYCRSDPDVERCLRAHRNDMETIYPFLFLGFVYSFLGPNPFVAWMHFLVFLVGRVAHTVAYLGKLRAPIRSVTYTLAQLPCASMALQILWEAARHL
The data set is described as follows: Inhibition of mPGES-1 in human IL-1beta-stimulated A549 cell microsomes assessed as reduction of PGE2 formation from PGH2 after 15 mins. Also noted: species or system Microsome. The procedure, abridged:
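Microsomes from A549 cells stimulated 72 h with IL-1β (1 ng/ml), diluted to 50 µg/ml in 0.1 M potassium phosphate pH 7.4 with 2.5 mM glutathione. Preincubated with compound (1% DMSO final) 15 min at 4 °C. Reaction started with 20 µM PGH₂, run 1 min at 4 °C, stopped with FeCl₂/citric acid containing 11β-PGE₂; PGE₂ quantified. Mean of n = 3–5.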

Data set [5] deals with T2, Polyunsaturated fatty acid 5-lipoxygenase. Put plainly: Inhibition of 5-lipoxygenase in A23187-stimulated human PMNL assessed as enzyme product formation preincubated 15 mins by RP-HPLC analysis in presence of exogenous arachidonic acid. In short, it runs like this:
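Freshly isolated human PMNL (5 × 10⁶/ml PGC buffer: PBS pH 7.4, 1 mg/ml glucose, 1 mM CaCl₂) preincubated with compound 15 min at 37 °C. Stimulated with 2.5 µM A23187 plus exogenous AA for 10 min at 37 °C. Stopped with methanol, PGB₁ added as internal standard, lipoxygenase products analysed by HPLC. Mean of n = 3–5.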

Data set [6] concerns the target T5, Prostaglandin G/H synthase 1 (Ovis aries) (UniProt P05979).
T5 sequence (whole entry): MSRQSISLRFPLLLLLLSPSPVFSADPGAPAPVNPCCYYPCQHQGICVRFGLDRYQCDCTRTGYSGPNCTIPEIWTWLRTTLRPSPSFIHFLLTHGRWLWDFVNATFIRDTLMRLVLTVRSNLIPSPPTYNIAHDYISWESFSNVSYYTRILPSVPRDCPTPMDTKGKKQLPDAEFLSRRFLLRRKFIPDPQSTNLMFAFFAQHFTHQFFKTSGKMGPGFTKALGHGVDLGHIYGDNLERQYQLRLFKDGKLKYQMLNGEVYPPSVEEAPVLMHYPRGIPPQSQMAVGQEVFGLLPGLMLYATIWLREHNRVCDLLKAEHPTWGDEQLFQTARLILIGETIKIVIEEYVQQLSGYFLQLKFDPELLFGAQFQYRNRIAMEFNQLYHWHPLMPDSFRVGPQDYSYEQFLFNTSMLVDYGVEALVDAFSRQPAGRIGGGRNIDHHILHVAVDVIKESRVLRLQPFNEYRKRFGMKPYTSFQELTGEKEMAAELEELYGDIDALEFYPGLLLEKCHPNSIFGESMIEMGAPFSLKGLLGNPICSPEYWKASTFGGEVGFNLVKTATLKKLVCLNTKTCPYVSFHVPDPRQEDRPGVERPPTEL
The data set is described as follows: Inhibition of ovine COX1 assessed as residual activity at 10 uM after 5 mins. The procedure, abridged: as §2

Data set [7] deals with A549. The data set is described as follows: Cytotoxicity against human A549 cells assessed as cell viability at 10 uM after 16 hrs by MTT assay. Type of data set: cell-based. The settings on record: a549, 5 h, in the assay text read “5 hrs” for “16 hrs”. The procedure, abridged:
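A549 cells plated at 4 × 10⁴ cells per well, incubated 16 h at 37 °C, 5% CO₂, then exposed to 10 µM compound or DMSO (≤0.3% final) for 5 h. MTT added for 4 h, formazan solubilized with SDS in 20 mM HCl, absorbance at 595 nm read relative to vehicle-treated cells.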
Background: Tetrazolium dyes change colour on reduction, which living cells bring about.

The structures appear in SMILES notation. The source made the active and inactive calls. The calls are words filed in the database; no cut-off is given here.

As for `CC(C)c1ccc2c(c1)c(SC(C)(C)C)c(CC(C)(C)C(=O)O)n2Cc1ccc(Cl)cc1`, in data set [1], the inhibition result is “inactive”.

Regarding `CCCCC(Sc1ccc(OCCCOc2cccc3c2CCCC3)cc1)C(=O)O` (stereo not drawn), the IC50 in data set [2] is 4500 nM; in data set [4] it was 2200 nM; in data set [5], 1400 nM. The inhibition entry in data set [3] and in data set [6] was “inactive” in each case. The Activity result in data set [7] was “Non-toxic”.

In the case of `CCCCC(Sc1ccc(OCCCOc2ccc(Cl)c(C(F)(F)F)c2)cc1)C(=O)O` (stereo not drawn), the IC50 in data set [2] amounted to 2000 nM; in data set [4], 1700 nM; in data set [5], 1500 nM. Moreover, the inhibition entry in data set [3] was “inactive”. Besides, the Activity is 71.3% in data set [6] and “Non-toxic” in data set [7].

As usually defined, the IC50 is the concentration at which inhibition is half-maximal.
